Experimental findings from ChEMBL document CHEMBL3792330, “Designed Glycopeptidomimetics Disrupt Protein-Protein Interactions Mediating Amyloid β-Peptide Aggregation and Restore Neuroblastoma Cell Viability” (J Med Chem, 2016) are described below.

Activity calls are given as the source filed them. The calls are words filed in the database; no cut-off is given here. *1 amine or outer side, *2 acyl side, *3 side chain or, on linkers, in order; H or OH if unused. Where a SMILES comes first, the peptide text is derived from it. [ ]: non-standard residue; d: D form. X1 = O=C(CCOC[C@H]1O[C@@H](OCCCN[*:1])[C@H](O)[C@@H](O)[C@@H]1O)[*:2]

In series [1] the target is Amyloid-beta precursor protein (Homo sapiens) (UniProt P05067). Nature of the series: Inhibition of amyloid beta (1 to 42) (unknown origin) fibril formation assessed as extension of aggregation half life at compound/protein ratio of 10/1 after 42 hrs by ThT fluorescence assay relative to control. Set-up: Activity: scale not given: the % may be the effect or the level left. The essentials: (§1)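 Aβ1-42 (1 mM in 1% ammonia, diluted in buffer) added to a final 10 μM into 40 μM ThT in 10 mM Tris-HCl, 100 mM NaCl pH 7.4, with compound at 100, 50, 10 or 1 μM (0.5% DMSO), at room temperature. Ex/em 440/485 nm read for 42 h, in duplicate or triplicate, 2–4 runs. t1/2 and plateau F expressed relative to Aβ alone.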
Amyloid-beta precursor protein (Homo sapiens), sequence (P05067 whole entry): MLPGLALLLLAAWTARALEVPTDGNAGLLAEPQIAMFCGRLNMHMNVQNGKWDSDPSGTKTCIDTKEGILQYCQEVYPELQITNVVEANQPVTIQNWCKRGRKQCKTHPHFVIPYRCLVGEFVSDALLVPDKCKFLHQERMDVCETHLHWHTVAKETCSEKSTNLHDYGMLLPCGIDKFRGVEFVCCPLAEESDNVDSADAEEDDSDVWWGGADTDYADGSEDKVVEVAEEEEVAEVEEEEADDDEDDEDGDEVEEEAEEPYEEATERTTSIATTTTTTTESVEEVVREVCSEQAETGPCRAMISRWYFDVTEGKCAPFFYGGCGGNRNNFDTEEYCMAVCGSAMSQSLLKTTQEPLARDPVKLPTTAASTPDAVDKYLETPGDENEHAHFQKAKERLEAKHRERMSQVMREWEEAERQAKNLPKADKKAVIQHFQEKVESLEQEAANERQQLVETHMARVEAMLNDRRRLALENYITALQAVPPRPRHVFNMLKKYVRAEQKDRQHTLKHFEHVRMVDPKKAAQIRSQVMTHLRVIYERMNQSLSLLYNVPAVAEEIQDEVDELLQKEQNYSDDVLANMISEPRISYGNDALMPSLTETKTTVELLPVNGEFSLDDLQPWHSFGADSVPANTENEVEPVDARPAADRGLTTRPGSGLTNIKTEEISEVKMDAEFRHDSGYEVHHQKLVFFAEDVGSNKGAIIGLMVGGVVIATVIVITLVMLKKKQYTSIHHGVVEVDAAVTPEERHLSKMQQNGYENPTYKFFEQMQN

For series [2] the target is unchanged. Nature of the series: Inhibition of amyloid beta (1 to 42) (unknown origin) fibril formation assessed as extension of aggregation half life at compound/protein ratio of 1/1 after 42 hrs by ThT fluorescence assay relative to control. Set-up: Activity: scale not given: the % may be the effect or the level left. The essentials: as §1
For series [3] the target is unchanged. Nature of the series: Inhibition of amyloid beta (1 to 42) (unknown origin) fibril formation assessed as decrease in fluorescence plateau at compound/protein ratio of 1/1 after 42 hrs by ThT fluorescence assay relative to control. The essentials:
as §1

Series [4] has the same target. Nature of the series: Inhibition of amyloid beta (1 to 42) (unknown origin) fibril formation assessed as decrease in fluorescence plateau at compound/protein ratio of 10/1 after 42 hrs by ThT fluorescence assay relative to control. The note with it: concentration not given here. The essentials:
as §1

Series [5] has the same target. Nature of the series: Inhibition of amyloid beta (1 to 42) (unknown origin) oligomerization assessed as remaining monomer level at compound/protein ratio of 1/1 after 12 hrs by capillary electrophoresis (reference value: 19%). The essentials: (§2)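 Aβ1-42 pretreated in 0.16% NH4OH, lyophilized, then reconstituted at 100 μM in 20 mM phosphate pH 7.4 with 2.5% DMSO, compound/peptide 1/1. Species separated in fused silica capillary (50 μm ID) with 80 mM phosphate pH 7.4 background electrolyte, −20 kV, 25 °C. UV detection at 190 nm; profiles taken at 0 and 12 h.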

Series [6] has the same target. Nature of the series: Inhibition of amyloid beta (1 to 42) (unknown origin) fibril formation assessed as extension of aggregation half life at compound/protein ratio of 0.1/1 after 42 hrs by ThT fluorescence assay relative to control. Also on record: Activity: scale not given: the % may be the effect or the level left. The essentials:
as §1

The target is the same in series [7]. Nature of the series: Binding affinity to synthetic 15N,13C-labelled recombinant amyloid beta (1 to 42) (unknown origin) assessed as negative nuclear overhauser effect at 0.4 mM after 2.5 weeks by 1D 1H water LOGSY method. The essentials: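 WaterLOGSY at 5 °C in 50 mM sodium phosphate pH 7.4 with 10% D2O, synthetic Aβ1-42. Ligand at 0.4 mM. Selective water inversion with a 20 ms Gaussian pulse, 0.5 s mixing, 2 s recycle delay, 1200 scans (about 1 h), 500 MHz cryoprobe.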

For series [8] the target is unchanged. Nature of the series: Binding affinity to synthetic 15N,13C-labelled recombinant amyloid beta (1 to 42) (unknown origin) assessed as negative nuclear overhauser effect at 0.4 mM after 2.5 weeks by 2D NOESY method. The essentials:
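2D NOESY at 5 °C with 0.2 s mixing time. Synthetic Aβ1-42 in 50 mM sodium phosphate pH 7.4 with 10% D2O, ligand at 0.4 mM, recorded at 500 MHz.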

Series [9] has the same target. Nature of the series: Binding affinity to amyloid beta (1 to 42) (unknown origin) by SPR analysis. The essentials: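 Aβ1-42 (0.05 μM in 10 mM sodium acetate pH 4.6) amine-coupled to an EDC/NHS-activated gold chip, then rinsed with 0.1% NH4OH to leave mainly monomer. Analytes in 150 mM PBS with 2% DMSO were injected at 12.5–200 μM for 1 min at 80 μL/min. DMSO solvent correction applied and the ethanolamine-blocked blank channel subtracted. Regeneration with 0.1% NH4OH.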
(Surface plasmon resonance follows binding to a sensor surface in real time, without labels.)

The target is the same in series [10]. Nature of the series: Binding affinity to synthetic 15N,13C-labelled recombinant amyloid beta (1 to 42) (unknown origin) at 0.4 mM after 2.5 weeks by saturation transfer difference method. The essentials:
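1D 1H STD at 5 °C in 50 mM sodium phosphate pH 7.4 with 10% D2O. Cascade of 50 ms Gaussian pulses (B1 0.1 kHz, 3 s total) applied alternately on-resonance at −0.7 ppm and off-resonance at +30 ppm. 320 scans (50 min). Ligand at 0.4 mM.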

Series [11] has the same target. Nature of the series: Inhibition of amyloid beta (1 to 42) (unknown origin) fibril formation assessed as decrease in fluorescence plateau at compound/protein ratio of 0.1/1 after 42 hrs by ThT fluorescence assay relative to control. The note with it: concentration not given here. The essentials:
as §1

The target is the same in series [12]. Nature of the series: Inhibition of amyloid beta (1 to 42) (unknown origin) oligomerization assessed as formation of larger than dodecamers at compound/protein ratio of 1/1 at 12 hrs by capillary electrophoresis. The essentials: as §2
In series [13] the test system is SH-SY5Y. Nature of the series: Neuroprotective activity against amyloid beta (1 to 42)-induced toxicity in human SH-SY5Y cells assessed as cell viability at 0.25 to 5 uM after 24 hrs by MTS assay. It is filed as functional, cell-based. The essentials:
(§3)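 Aβ1-42 at 50 μM in sterile PBS pre-incubated 24 h at room temperature with 1, 5, 10 or 50 μM compound, then diluted 1:10 (5 μM Aβ final) onto SH-SY5Y cells. Cells seeded at 20 000/well in low-serum Optimem, 37 °C, 5% CO2, 24 h. Exposure a further 24 h in quadruplicate. MTS viability or LDH release read; assays repeated twice.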
In general terms: Tetrazolium dyes change colour on reduction, which living cells bring about.

For another series, the system named is Plasma. Nature of the series: Metabolic stability in 10% human plasma assessed as drug degradation at 1 uM after 24 hrs by HPLC analysis. It is filed as ADME, cell-free. The essentials: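 Compounds taken from 40 μM DMSO stock to 1 μM in 10% human plasma/90% sterile PBS, held 24 h at 37 °C. Analysed by C18 HPLC with a 0–80% gradient (A: 0.1% TFA in water; B: 0.05% TFA in acetonitrile).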

The subject of series [14] is SH-SY5Y. Nature of the series: Neuroprotective activity against amyloid beta (1 to 42)-induced membrane damage in human SH-SY5Y cells at 0.1 to 5 uM after 24 hrs by LDH assay. Type of series: functional, cell-based. The essentials:
as §3

The term inhibition denotes the percentage by which the read-out fell short of the control. In the case of `COc1ccc(NC(C)=O)cc1C(=O)NNC(=O)[C@@H](NC(=O)CCOC[C@H]1OC(OCCCNC(=O)[C@@H](NC(=O)[C@H](C)NC(=O)OC(C)(C)C)C(C)C)[C@H](O)[C@@H](O)[C@@H]1O)C(C)C` (stereo partly drawn), the Activity in series [1] amounted to 379%; in series [2], 138%. Moreover, the inhibition result in series [3] was “inactive”. In addition, the inhibition in series [4] was determined as 41%.

`COc1ccc(NC(C)=O)cc1C(=O)NNC(=O)[C@H](CCCCN)NC(=O)CCOC[C@H]1OC(OCCCNC(=O)[C@@H](NC(=O)[C@H](C)NC(=O)OC(C)(C)C)C(C)C)[C@H](O)[C@@H](O)[C@@H]1O` (stereo partly drawn): in series [1], the inhibition result was “Active”. Also, the Activity in series [2] was 154%. For the same compound, the inhibition stood at 26% in series [3] (concentration not given here) and 84% in series [4].

Turning to `COc1ccc(NC(C)=O)cc1C(=O)NNC(=O)[C@H](CCCCN)NC(=O)CCOC[C@H]1O[C@@H](OCCCNC(=O)[C@@H](NC(=O)[C@H](C)N)C(C)C)[C@H](O)[C@@H](O)[C@@H]1O`, the inhibition result in series [1] and in [12] was “Active” each time. Besides, the Activity in series [2] was 165%; in [5] it was 52%; in [6] it was 129%; in series [9] it was “Dose-dependent effect”. Also, the outcome in series [7], in [8] and in [10] was Active. The inhibition came out at 34% in series [3] (concentration not given here), 16% in [11] and 90% in [4].

`COC(=O)[C@H](CC(C)C)NC(=O)[C@@H](NC(=O)CCOC[C@H]1O[C@@H](OCCCNC(=O)[C@@H](NC(=O)[C@H](C)N)C(C)C)[C@H](O)[C@@H](O)[C@@H]1O)C(C)C` (H-AV[X1]VL-OMe): the outcome in the series on SH-SY5Y [13] and with SH-SY5Y [14] was Active. Further, the values for the Activity in series [1] and in series [9] were 280% and “Dose-dependent effect”, respectively. The inhibition entry in series [2] and in [3] was “inactive” in each case. The Stability result in the series on Plasma is recorded as “Unstable”. Besides, the inhibition in [4] is 56%.
